Laboratory results as given in ChEMBL document CHEMBL4689842, “EUbOPEN Chemogenomics Library wave 1” (2021).

Tested on: U2OS
Test: Multiplex assay against U2OS
Format: toxicity, cell-based
Conditions: human
Outline: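 Four dyes were applied at seeding to live cells: Hoechst33342, BioTracker Green Microtubule Cytoskeleton Dye, MitoTracker Red and Annexin V Alexa Fluor 680. Imaging after compound addition used a CQ1 microscope at 37°C and 5% CO2. CellPathfinder machine-learning gating then sorted cells into Hoechst high-intensity objects or normal cells, normal cells into healthy, pyknosed or fragmented nuclei, and pyknosed cells into mitotic or apoptotic, with tubulin, mitochondrial-mass and membrane-permeability phenotypes given as per cents of healthy-nucleus cells.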

[1] = 12 h, 1 µM, compound concentration 1 uM, replicate 1
[2] = 12 h, 1 µM, compound concentration 1 uM, replicate 2
[3] = 12 h, 10 µM, compound concentration 10 uM, replicate 1
[4] = 12 h, 10 µM, compound concentration 10 uM, replicate 2
[5] = 24 h, 1 µM, compound concentration 1 uM, replicate 1
[6] = 24 h, 1 µM, compound concentration 1 uM, replicate 2
[7] = 24 h, 10 µM, compound concentration 10 uM, replicate 1
[8] = 24 h, 10 µM, compound concentration 10 uM, replicate 2
[9] = 48 h, 1 µM, compound concentration 1 uM, replicate 1
[10] = 48 h, 1 µM, compound concentration 1 uM, replicate 2
[11] = 48 h, 10 µM, compound concentration 10 uM, replicate 1
[12] = 48 h, 10 µM, compound concentration 10 uM, replicate 2

For `COc1ccccc1CN[C@H]1C2CCN(CC2)[C@H]1C(c1ccccc1)c1ccccc1` [CP-96345], the “Population Apoptotic (%)” value [1] was 22%, the “Population Fragmented Nuclei (%)” value [1] was 14% and the “Population Healthy Nuclei (%)” value [1] was 71%. The “Population Hoechst High Intensity Objects (%)” value [1] was 11%, the “Population Membrane Permeable-Phenotype (%)” value [1] was 8% and the “Population Mitochondria Different-Phenotype (%)” value [1] was 20%. The “Population Mitotic Cells (%)” value [1] was 77%, the “Population Normal (%)” value [1] was 88% and the “Population Pyknosed Nuclei (%)” value [1] was 14%. The “Population Tubulin-Different-Phenotype (%)” value [1] was 16%, the “Total Cell Count” value [1] was 136 and the “Population Apoptotic (%)” value [2] was 66%. The “Population Fragmented Nuclei (%)” value [2] was 4%, the “Population Healthy Nuclei (%)” value [2] was 92% and the “Population Hoechst High Intensity Objects (%)” value [2] was 0%. The “Population Membrane Permeable-Phenotype (%)” value [2] was 4%, the “Population Mitochondria Different-Phenotype (%)” value [2] was 7% and the “Population Mitotic Cells (%)” value [2] was 33%. For the same compound, the “Population Normal (%)” value [2] was 100%, the “Population Pyknosed Nuclei (%)” value [2] was 3% and the “Population Tubulin-Different-Phenotype (%)” value [2] was 8%. For the same compound, the “Total Cell Count” value [2] was 90, the “Population Apoptotic (%)” value [3] was 51% and the “Population Fragmented Nuclei (%)” value [3] was 10%. For the same compound, the “Population Healthy Nuclei (%)” value [3] was 65%, the “Population Hoechst High Intensity Objects (%)” value [3] was 6% and the “Population Membrane Permeable-Phenotype (%)” value [3] was 7%. For the same compound, the “Population Mitochondria Different-Phenotype (%)” value [3] was 87%, the “Population Mitotic Cells (%)” value [3] was 48% and the “Population Normal (%)” value [3] was 93%. For the same compound, the “Population Pyknosed Nuclei (%)” value [3] was 24%, the “Population Tubulin-Different-Phenotype (%)” value [3] was 84% and the “Total Cell Count” value [3] was 127. For the same compound, the “Population Apoptotic (%)” value [4] was 50%, the “Population Fragmented Nuclei (%)” value [4] was 2% and the “Population Healthy Nuclei (%)” value [4] was 86%. The “Population Hoechst High Intensity Objects (%)” value [4] was 3%, the “Population Membrane Permeable-Phenotype (%)” value [4] was 1% and the “Population Mitochondria Different-Phenotype (%)” value [4] was 45%. The “Population Mitotic Cells (%)” value [4] was 50%, the “Population Normal (%)” value [4] was 96% and the “Population Pyknosed Nuclei (%)” value [4] was 10%. The “Population Tubulin-Different-Phenotype (%)” value [4] was 26%, the “Total Cell Count” value [4] was 77 and the “Population Apoptotic (%)” value [5] was 45%. For the same compound, the “Population Fragmented Nuclei (%)” value [5] was 12%, the “Population Healthy Nuclei (%)” value [5] was 79% and the “Population Hoechst High Intensity Objects (%)” value [5] was 7%. The “Population Membrane Permeable-Phenotype (%)” value [5] was 6%, the “Population Mitochondria Different-Phenotype (%)” value [5] was 13% and the “Population Mitotic Cells (%)” value [5] was 54%. For the same compound, the “Population Normal (%)” value [5] was 92%, the “Population Pyknosed Nuclei (%)” value [5] was 7% and the “Population Tubulin-Different-Phenotype (%)” value [5] was 7%. The “Total Cell Count” value [5] was 154, the “Population Apoptotic (%)” value [6] was 54% and the “Population Fragmented Nuclei (%)” value [6] was 4%. The “Population Healthy Nuclei (%)” value [6] was 85%, the “Population Hoechst High Intensity Objects (%)” value [6] was 2% and the “Population Membrane Permeable-Phenotype (%)” value [6] was 1%. The “Population Mitochondria Different-Phenotype (%)” value [6] was 4%, the “Population Mitotic Cells (%)” value [6] was 45% and the “Population Normal (%)” value [6] was 97%. The “Population Pyknosed Nuclei (%)” value [6] was 9%, the “Population Tubulin-Different-Phenotype (%)” value [6] was 17% and the “Total Cell Count” value [6] was 114. The “Population Apoptotic (%)” value [7] was 75%, the “Population Fragmented Nuclei (%)” value [7] was 18% and the “Population Healthy Nuclei (%)” value [7] was 59%. The “Population Hoechst High Intensity Objects (%)” value [7] was 8%, the “Population Membrane Permeable-Phenotype (%)” value [7] was 6% and the “Population Mitochondria Different-Phenotype (%)” value [7] was 90%. For the same compound, the “Population Mitotic Cells (%)” value [7] was 25%, the “Population Normal (%)” value [7] was 91% and the “Population Pyknosed Nuclei (%)” value [7] was 22%. The “Population Tubulin-Different-Phenotype (%)” value [7] was 69%, the “Total Cell Count” value [7] was 157 and the “Population Apoptotic (%)” value [8] was 40%. For the same compound, the “Population Fragmented Nuclei (%)” value [8] was 2%, the “Population Healthy Nuclei (%)” value [8] was 81% and the “Population Hoechst High Intensity Objects (%)” value [8] was 1%. The “Population Membrane Permeable-Phenotype (%)” value [8] was 2%, the “Population Mitochondria Different-Phenotype (%)” value [8] was 31% and the “Population Mitotic Cells (%)” value [8] was 60%. For the same compound, the “Population Normal (%)” value [8] was 98%, the “Population Pyknosed Nuclei (%)” value [8] was 16% and the “Population Tubulin-Different-Phenotype (%)” value [8] was 14%. For the same compound, the “Total Cell Count” value [8] was 92, the “Population Apoptotic (%)” value [9] was 80% and the “Population Fragmented Nuclei (%)” value [9] was 7%. The “Population Healthy Nuclei (%)” value [9] was 85%, the “Population Hoechst High Intensity Objects (%)” value [9] was 3% and the “Population Membrane Permeable-Phenotype (%)” value [9] was 2%. The “Population Mitochondria Different-Phenotype (%)” value [9] was 9%, the “Population Mitotic Cells (%)” value [9] was 20% and the “Population Normal (%)” value [9] was 96%. The “Population Pyknosed Nuclei (%)” value [9] was 6%, the “Population Tubulin-Different-Phenotype (%)” value [9] was 5% and the “Total Cell Count” value [9] was 227. The “Population Apoptotic (%)” value [10] was 62%, the “Population Fragmented Nuclei (%)” value [10] was 5% and the “Population Healthy Nuclei (%)” value [10] was 89%. The “Population Hoechst High Intensity Objects (%)” value [10] was 0%, the “Population Membrane Permeable-Phenotype (%)” value [10] was 4% and the “Population Mitochondria Different-Phenotype (%)” value [10] was 12%. For the same compound, the “Population Mitotic Cells (%)” value [10] was 37%, the “Population Normal (%)” value [10] was 99% and the “Population Pyknosed Nuclei (%)” value [10] was 4%. For the same compound, the “Population Tubulin-Different-Phenotype (%)” value [10] was 21%, the “Total Cell Count” value [10] was 164 and the “Population Apoptotic (%)” value [11] was 74%. The “Population Fragmented Nuclei (%)” value [11] was 17%, the “Population Healthy Nuclei (%)” value [11] was 58% and the “Population Hoechst High Intensity Objects (%)” value [11] was 4%. For the same compound, the “Population Membrane Permeable-Phenotype (%)” value [11] was 11%, the “Population Mitochondria Different-Phenotype (%)” value [11] was 78% and the “Population Mitotic Cells (%)” value [11] was 25%. For the same compound, the “Population Normal (%)” value [11] was 95%, the “Population Pyknosed Nuclei (%)” value [11] was 23% and the “Population Tubulin-Different-Phenotype (%)” value [11] was 55%. For the same compound, the “Total Cell Count” value [11] was 194, the “Population Apoptotic (%)” value [12] was 33% and the “Population Fragmented Nuclei (%)” value [12] was 9%. For the same compound, the “Population Healthy Nuclei (%)” value [12] was 80%, the “Population Hoechst High Intensity Objects (%)” value [12] was 1% and the “Population Membrane Permeable-Phenotype (%)” value [12] was 6%. The “Population Mitochondria Different-Phenotype (%)” value [12] was 14%, the “Population Mitotic Cells (%)” value [12] was 66% and the “Population Normal (%)” value [12] was 98%. For the same compound, the “Population Pyknosed Nuclei (%)” value [12] was 10%, the “Population Tubulin-Different-Phenotype (%)” value [12] was 13% and the “Total Cell Count” value [12] was 146.
